VIM-2 inhibitor = VIM-2 metallo-beta-lactamase inhibitors, primary screen, biochemical, epi-absorbance readout, Pseudomonas aeruginosa enzyme; inhibition, % at 5.6 µM; purified VIM-2, nitrocefin hydrolysis, epi-absorbance fluorescence; 0.89% of 290,000 active;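 active = inhibition above the mean of all tested compounds plus 3 SD, cutoff set per screening run, cut at about 7.5% in these data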;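 also: red hydrolysis product quenches plate fluorescence so inhibitors raise well fluorescence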
IMP-1 inhibitor = IMP-1 metallo-beta-lactamase inhibitors, primary screen, biochemical, epi-absorbance readout, Pseudomonas aeruginosa enzyme; purified IMP-1, nitrocefin hydrolysis, epi-absorbance fluorescence; inhibition, % at 5.6 µM; AID 1556, 2009; metallo-beta-lactamase IMP-1 (Pseudomonas aeruginosa); 0.45% of 290,000 active;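 active = inhibition above the mean plus 3 SD of all compounds in the same screening run, cut at about 4.5% in these data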
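Assay system: purified recombinant IMP-1 beta-lactamase. Input: IMP-1 0.2 nM before substrate addition. Buffer or medium: Zinc- and detergent-supplemented HEPES buffer, pH 7.1. Schedule: 25 °C, 15 min preincubation, 25 min reaction. Signal: Epi-absorbance fluorescence, 480 nm excitation, 530 nm emission. Evaluation: percent inhibition from optical density relative to buffer-blank wells.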
PKA-R2B activ = activators of PKA-R2B holoenzyme, primary screen, biochemical, fluorescence polarization, Cy5-IP20, human; cAMP-dependent protein kinase catalytic subunit beta (Homo sapiens) + cAMP-dependent …; PKA-R2B holoenzyme dissociation; R2B truncated from residue 108, S112A mutant; 0% DMSO only, 100% 113 µM cGMP; activation, % at 11.4 µM; 0.079% of 340,000 active; AID 504700, 2011;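 active = activation above a cutoff set at the mean over all compounds plus 3 SD, cut at about 18% in these data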;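 also: higher means more holoenzyme dissociation and a rise in polarization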
Target sequence (P31323 whole entry, looked up, other chains not shown, the tested form may be a part): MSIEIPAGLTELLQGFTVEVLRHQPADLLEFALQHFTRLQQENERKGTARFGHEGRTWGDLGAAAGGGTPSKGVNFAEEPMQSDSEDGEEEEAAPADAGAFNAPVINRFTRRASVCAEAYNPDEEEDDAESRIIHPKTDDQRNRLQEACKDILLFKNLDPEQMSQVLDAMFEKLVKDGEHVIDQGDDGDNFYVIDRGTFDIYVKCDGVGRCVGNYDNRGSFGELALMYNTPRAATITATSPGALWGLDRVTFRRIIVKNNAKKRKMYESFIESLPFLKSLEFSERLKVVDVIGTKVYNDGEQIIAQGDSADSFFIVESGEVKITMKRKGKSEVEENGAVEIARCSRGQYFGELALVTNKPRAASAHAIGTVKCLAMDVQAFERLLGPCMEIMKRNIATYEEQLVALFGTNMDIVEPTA
bovine MsrA act = bovine MsrA enzyme activators, primary screen, biochemical, absorbance, HTS; Methionine sulfoxide reductase A (Bos taurus); purified bovine MsrA, absorbance read-out; activation, % at 10.6 µM; 0.3% of 360,000 active; AID 602163, 2012; in the data active = activation above about 7.5%
PKA-R1A act = activators of PKA-R1A holoenzyme, primary screen, biochemical, fluorescence polarization, Cy5-IP20, bovine R1A, mouse PKAc | 0.083% of 340,000 active | AID 504707, 2011 | activation, % at 11.4 µM | PKA-R1A dissociation; scaled: DMSO 0%, 113 µM cGMP 100% | cAMP-dependent protein kinase type I-alpha regulatory subunit (Bos taurus) + …;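 active = percent activation above the mean of all tested compounds plus 3 SD, cut at about 19% in these data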;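 also: higher means more PKAc released from R1A so a rise in polarization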
MsrA inh = bovine MsrA enzyme inhibitors, primary screen, biochemical, absorbance, HTS; Methionine sulfoxide reductase A (Bos taurus); purified bovine MsrA, absorbance read-out; inhibition, % at 15.5 µM; 0.75% of 360,000 active; in the data active = inhibition above about 4.5%
MsrA act confirm = bovine MsrA activators, retest, confirmation, biochemical, absorbance, HTS. 12% of 1,000 active. purified bovine MsrA, absorbance read-out. shares compounds with bovine MsrA act. activation, % at 10.6 µM; in the data active = activation above about 4%;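 also: enzyme coupled to thioredoxin and thioredoxin reductase with NADPH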
Each line names hits and unclear results; the compound was inactive in the other large screens (follow-up assays come after a bar, where shown). The list is not random: actives were taken first. Their share in the collection is about 2.1%.

CCO[C@H]1OC(C(=O)NC2CC2)=C[C@@H](c2c[nH]c3ccccc23)[C@@H]1CCCO	bovine MsrA act 8.4 (no result: VIM-2 inhibitor, IMP-1 inhibitor) | MsrA act confirm inactive
OCCCn1c(-c2ccccc2)nc(=S)c2c1CCCC2	none
CC(C)N(C(=S)Nc1ccc(S(=O)(=O)N2CCOCC2)cc1)c1ccccc1	none (no result: VIM-2 inhibitor, IMP-1 inhibitor, PKA-R2B activ, PKA-R1A act)
CC1CCN(S(=O)(=O)c2ccc(C(=O)Nc3nnc(-c4ccco4)o3)cc2)CC1	none
O=C(CCc1nnc(-c2ccsc2)o1)N1CCc2c(Cl)cccc2C1	none
CCNC(=O)NC(=O)CSc1ccc(S(=O)(=O)N2CCCCC2)cn1	none (no result: VIM-2 inhibitor, IMP-1 inhibitor)
C[C@@H]1CN([C@H](C)CO)C(=O)CCCn2cc(nn2)CO[C@H]1CN(C)S(=O)(=O)c1cn(C)cn1	none (no result: VIM-2 inhibitor, IMP-1 inhibitor, PKA-R2B activ, bovine MsrA act, PKA-R1A act)
COC(=O)c1[nH]c2c(c1C)C(=O)CC(c1cc(OC)ccc1OC)C2 (stereo unspecified)	bovine MsrA act 9.9 | MsrA act confirm inactive
O=C(NC1CC1)c1ccc(NS(=O)(=O)c2ccc(F)cc2)cc1	bovine MsrA act 10.6 (no result: VIM-2 inhibitor, IMP-1 inhibitor) | MsrA act confirm inactive
O=[N+]([O-])c1cccc(/C=C2\CCc3cnn(C4CCS(=O)(=O)C4)c32)c1 (stereo unspecified)	none (no result: VIM-2 inhibitor, IMP-1 inhibitor)
CCn1cc(/C=C(\NC(=O)c2ccc(OC)c(OC)c2)C(=O)NCCN2CCOCC2)c2ccccc21	none
COc1ccc(CN(C(=O)c2ccco2)c2ccc(C)cc2)cc1OC	bovine MsrA act 7.9 | MsrA act confirm inactive
Cc1c(C)n(CCc2ccccc2)c2ncnc(NCCO)c12	bovine MsrA act 10.0 | MsrA act confirm inactive
NC1=NC(=O)C(c2ccccc2)C(=O)N1 (stereo unspecified)	none (no result: VIM-2 inhibitor, IMP-1 inhibitor)
COCCNC(=O)c1cc2c3ccccc3n(C)c2s1	none
CCCC(=O)OC[C@H]1CN(C2CCCC2)S(=O)(=O)c2c(F)cccc2O1	none (no result: VIM-2 inhibitor, IMP-1 inhibitor, PKA-R2B activ, bovine MsrA act, PKA-R1A act)
CC(C)C(=O)Nc1cccc(-c2cnc3ccccc3n2)c1	none
Cc1ccc(Nc2cc(Cl)nc(N)n2)c([N+](=O)[O-])c1	none (no result: VIM-2 inhibitor, IMP-1 inhibitor)
CCCCNC(=O)c1nc(C2CCN(S(=O)(=O)c3c(OC)cccc3OC)CC2)oc1-c1ccccc1	none (no result: VIM-2 inhibitor, IMP-1 inhibitor, PKA-R2B activ, bovine MsrA act, PKA-R1A act)
CC(=O)c1ccc(NC(=O)C2CC2c2ccccc2)cc1 (stereo unspecified)	bovine MsrA act 10 (no result: VIM-2 inhibitor, IMP-1 inhibitor) | MsrA act confirm inactive
Fc1ccc(-c2csc(=S)[nH]2)cc1	bovine MsrA act 8.0 | MsrA act confirm inactive
CCOc1ccccc1CNC(=O)c1cc2oc3ccccc3c2n1CC	bovine MsrA act 8.1 | MsrA act confirm inactive
CCCCC(=O)NNC(=S)NC(=O)c1ccc([N+](=O)[O-])cc1	bovine MsrA act 7.8 | MsrA act confirm 4.5
N#C/C(=C\c1ccccc1C(F)(F)F)C(=O)Nc1ccccc1	none
c1cc2c(cc1-c1[nH]ncc1CN1C[C@H]3CC[C@H]1C3)OCO2	bovine MsrA act 12 | MsrA act confirm inactive
C=CCCC1CN(Cc2ccc(OC)cc2)S(=O)(=O)c2c(NCc3cc(OC)c(OC)c(OC)c3)cccc2O1 (stereo unspecified)	none (no result: VIM-2 inhibitor, IMP-1 inhibitor, PKA-R2B activ, bovine MsrA act, PKA-R1A act)
O=C(COC(=O)c1ccc([N+](=O)[O-])s1)NC(=O)NCc1ccccc1	bovine MsrA act 15.3 | MsrA act confirm inactive
CCOC(=O)N1CCN(C(=O)c2noc3c2COc2ccccc2-3)CC1	none
CCOc1cc(/C=N/Nc2nnc(C)n2N)ccc1OC(C)=O	bovine MsrA act 27 | MsrA act confirm inactive
C/C(=N/Nc1ccccc1C(=O)O)c1cccs1	bovine MsrA act 16 | MsrA act confirm inactive
COC(=O)c1ccc(COc2ncnc3ccccc23)o1	none
COCC(C)NC(=O)CSc1nc2cc(S(=O)(=O)N3CCCCC3)ccc2o1 (stereo unspecified)	none (no result: VIM-2 inhibitor, IMP-1 inhibitor)

Source: PubChem BioAssay
